Most compounds without a hit are left out; they make up all but 2.1% or so of the library.
Runt-SMMHC FRET = blocks binding of human RUNX1 Runt domain to CBFb-SMMHC; Q01196+Q13951; inhibition, % at 20 µM; 0.74% of 220,000 active; Cerulean-Runt/Venus-CBFb-SMMHC FRET ratio 530/480, 1 h;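 active = mean inhibition across duplicate retests at 20 µM reaching about 50%, limit read from the data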;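 note: 0% = DMSO wells and 100% = wells with excess untagged CBFb-SMMHC; inhibitors lower the FRET ratio by blocking Runt binding to CBFb-SMMHC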
Target sequence (Q01196 whole entry, looked up, the tested form may be a part): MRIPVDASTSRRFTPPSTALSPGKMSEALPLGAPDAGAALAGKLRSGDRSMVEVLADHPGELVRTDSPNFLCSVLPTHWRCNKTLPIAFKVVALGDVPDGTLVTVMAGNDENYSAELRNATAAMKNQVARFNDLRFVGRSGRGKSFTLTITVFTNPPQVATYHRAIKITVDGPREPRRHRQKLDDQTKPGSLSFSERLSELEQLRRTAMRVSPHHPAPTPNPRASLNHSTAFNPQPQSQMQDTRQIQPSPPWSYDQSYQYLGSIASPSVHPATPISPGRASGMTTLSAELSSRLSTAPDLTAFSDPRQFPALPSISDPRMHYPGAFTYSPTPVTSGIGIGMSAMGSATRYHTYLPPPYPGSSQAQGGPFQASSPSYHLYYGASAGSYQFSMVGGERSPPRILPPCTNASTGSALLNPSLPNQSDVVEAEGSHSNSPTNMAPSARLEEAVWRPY
Target sequence (Q13951 whole entry, looked up, the tested form may be a part): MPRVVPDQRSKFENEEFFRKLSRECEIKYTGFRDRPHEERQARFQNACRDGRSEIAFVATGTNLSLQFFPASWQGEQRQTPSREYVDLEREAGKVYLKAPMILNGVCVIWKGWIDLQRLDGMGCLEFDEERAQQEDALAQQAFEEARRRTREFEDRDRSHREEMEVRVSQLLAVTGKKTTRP
MEX-5 binding = C. elegans MEX-5 TCR-2 RNA binding activity | 0.38% of 300,000 active | AID 1832 | activity score (negative = inhibition of binding), % at 10 µM | MEX-5/FITC-TCR2 RNA binding, fluorescence polarization; stronger effect = lower value;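 active = inhibition past about -25% in most replicates, and total fluorescence under double the plate's negative control median, limit read from the data; inconclusive = replicates evenly split on the limit, or fluorescence at least double controls; inactive = too little inhibition in most replicates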;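 note: 0% = DMSO and -100% = 5 µM competing unlabeled TCR2 RNA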
Runt-CBFb FRET = inhibitors of human RUNX1 Runt domain binding to CBFb; AID 1496; 0.46% of 220,000 active; inhibition, % at 20 µM; Cerulean-Runt/Venus-CBFb FRET ratio 530/480, 1 h;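 active = inhibition over about 50% at 20 µM in the single-dose screen, limit read from the data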;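 note: 0% = DMSO wells and 100% = excess unlabeled CBFb competitor control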
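Measured by: fluorescence energy transfer, 422 nm excitation, 530/480 nm emission; Assay system: Cerulean-Runt domain; Medium: Tris pH 7.5 buffer with BSA; Measure: loss of energy transfer signal; Controls: 5 µM unlabeled CBFb as full-inhibition high control; Incubation: protein complex preformed 1 h, compound exposure 1 h, room temperature, dark.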
KLK7 zymogen act = activators of human kallikrein-7 zymogen; P49862; activation, % at 7 µM; purified proKLK7, EDANS-DABCYL substrate fluorescence; 100% is mature enzyme control, 0% vehicle; 0.9% of 370,000 active; AID 652039;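 active = activation above the mean of all tested compounds plus 3 SD, computed per campaign excluding outliers beyond control limits, cut at about 13% in these data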
RanGTP-Imp inh = disruptors of Ran-importin-beta complex formation – biochemical, FRET, CFP-Ran, YFP-importin-beta, homogeneous, primary screen; cell-free CFP-Ran/YFP-importin-beta FRET ratio; 1.1% of 300,000 active; AID 2216; inhibition, % (concentration not given with the values);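 active = more than half of the replicate wells show a fall in the fluorescence ratio signal beyond about 16%, limit read from the data, passing the limit was not always enough; inconclusive = exactly half of the replicate wells pass the set limit; inactive = fewer than half of replicates pass the limit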;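 note: 0% = DMSO wells and 100% = Ran loaded with GDP instead of GTP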
KLK7 act conf = proKLK7 activation, confirmation; activation, % at 7 µM; shares compounds with KLK7 zymogen act; purified proKLK7, EDANS-DABCYL substrate fluorescence; scaled: vehicle 0, mature enzyme 100; 68% of 3,200 active;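 active = activation, as change over the incubation, above the mean of all tested compounds plus 3 SD, cut at about 13% in these data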
EDANS-DABCYL int = counter-screen for kallikrein-7 activators: EDANS-DABCYL optical interference; shares compounds with KLK7 zymogen act; activation, % at 7 µM; AID 686952; 80% of 3,200 active; EDANS-DABCYL substrate fluorescence interference, no enzyme, 4 h; solvent 0%, active enzyme control 100%;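 active = activation above the all-compound mean plus 3 SD, ignoring values outside control-based bounds, cut at about 4.8% in these data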;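 note: value is the 4 h activation minus the activation read at time zero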
EDANS interf = optically interferes with EDANS-DABCYL fluorescence, kallikrein-7 activator counter-screen. shares compounds with KLK7 zymogen act. EDANS-DABCYL peptide fluorescence interference, no enzyme. EC50, µM. 20% of 250 active;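 active = compounds that raise the fluorescence signal in this interference counterscreen, with EC50 at or below 10 µM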;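 note: intact quenched peptide substrate alone read at 355 nm excitation and 520 nm emission; signal is fluorescence gain from T0 to T4 after four hours at room temperature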
An asterisk follows results filed as active; ? = inconclusive; . = no result given.

SMILES	Runt-SMMHC FRET	MEX-5 binding	Runt-CBFb FRET	KLK7 zymogen act	RanGTP-Imp inh	KLK7 act conf	EDANS-DABCYL int	others
COCCNC(=O)c1c(N)n(Cc2ccco2)c2nc3ccccc3nc12	42	-1	58*	27*	90*	-17	-65
Cc1c(C=O)c2ccccc2n1Cc1cccc(F)c1	1	0	-3	0	1	.	.
O=C(c1ccc2c3c(cccc13)CC2)C1CCCN(CC2CC2)C1 (configuration not stated)	3	-1	2	43*	5	-13	-4
O=C(c1cccn2c(=O)c3cc(Cl)ccc3nc12)N1CCC2(CC1)OCCO2	-1	-1	9	14*	11	58*	73*
c1ccc2c(c1)[nH]c1cnccc12	11	1	3	46*	-3	18*	21*
O=c1ccc2cc(O[C@@H]3O[C@@H](CO)[C@H](O)[C@@H](O)[C@@H]3O)c(O)cc2o1	.	-2	.	65*	102*	77*	84*
CC(=O)c1c(C)[nH]c(C(=O)N2CCC3(CC2)OCCO3)c1C	0	0	-1	-1	0	.	.
CN1OC[C@@H]2CN[C@H](c3ccc(Br)cc3)C[C@@H]21	.	.	.	0	.	.	.
CCc1cc2c(s1)NC(=O)CN=C2c1cccs1	-3	2	0	0	-1	.	.
CC(NC(C)(C)C)C(=O)c1cccc(Cl)c1 (configuration not stated)	-5	-7	0	0	3	.	.
C/C(=N\NC(N)=O)c1c(O)n(C)c(=O)n(C)c1=O	-2	-1	0	0	2	.	.
N#CC(C#N)=Cc1ccc(-c2ccccc2F)o1	-52	.	-5	0	.	.	.
CCc1nccc2c1[nH]c1ccccc12	.	0	.	46*	1	47*	46*
CC(C(=O)c1ccc2ccccc2c1)N1CCCCC1 (configuration not stated)	2	0	0	32*	4	-2	1
COCCN1Cc2cc(=O)n3c([nH]c4ccccc43)c2C1=N	41	-3	18	22*	-15	19*	-8	EDANS interf=>70
NS(=O)(=O)c1cccc(N2CCNCC2)c1	3	-2	-2	0	3	.	.
COc1cc2c(cc1OC)CC[N+](C)=C2	26	1	5	43*	5	58*	53*
COc1ccc(-c2cc(=NCCCCCC(=O)O)c3cc(C)ccc3o2)cc1	20	2	8	105*	5	64*	72*
O=c1[nH]c(=S)n(Cc2ccc(F)cc2)c(O)c1C=NCCCn1ccnc1	0	1	0	0	-1	.	.
Nc1ccc2ccc3cccc[n+]3c2c1	.	?	.	95*	-337	73*	66*
CC(C)NC(C)C(=O)c1ccc2ccccc2c1 (configuration not stated)	-2	0	4	27*	0	4	8.3*
CC1C=CCCC12C(=O)NC(=O)NC2=O (configuration not stated)	.	.	.	0	.	.	.
Cc1cccc(N2C(=O)NC(=O)/C(=C/c3cc4c(cc3[N+](=O)[O-])OCO4)C2=O)c1	-26	-69*	.	16*	-2	76*	76*
Cc1ccccc1-n1c(O)c(/C=N/N2CCOCC2)c(=O)[nH]c1=S	-8	3	-3	0	1	.	.
CN(C)[C@@H]1C(=O)C(C(N)=O)=C(O)[C@@]2(O)C(=O)C3=C(O)c4c(O)ccc(Cl)c4[C@@](C)(O)C3C[C@@H]12 (some centres not stated)	-19	.	-3	25*	.	17*	17*
SMILES	Runt-SMMHC FRET	MEX-5 binding	Runt-CBFb FRET	KLK7 zymogen act	RanGTP-Imp inh	KLK7 act conf	EDANS-DABCYL int	others
Cc1cccc(N2CCc3c2nc2ccccc2c3N)c1	-11	-2	20	22*	-1	-27	-22
Cc1c(-c2cccc(Cl)c2)nc2ccccc2c1C(=O)N1CCC2(CC1)OCCO2	.	-1	.	0	1	.	.
O=C(CNC(=O)c1ccc(Br)cc1)Nc1ccc(Br)cc1C(=O)c1ccccc1	-1	-2	-2	1	?	.	.
O=C1NC(=O)C(=Cc2ccccc2[N+](=O)[O-])C(=O)N1	.	.	.	1	.	.	.
O=[N+]([O-])c1ccc(N2CCCC(C(F)(F)F)C2)c2ccncc12 (configuration not stated)	.	0	.	0	-3	.	.
Cc1cc(Br)cn2c(CC(=O)N3CCCCC3)c(-c3ccc(F)cc3)nc12	.	.	.	1	.	.	.
Cc1ccc(CN2CCC3CCC(C3)C2)c(O)c1 (configuration not stated)	.	.	.	0	.	.	.
O=C(c1cccn2c(=O)c3ccccc3nc12)N1CCC2(CC1)OCCO2	-7	1	2	40*	4	42*	49*
Cc1ccc(O)c(CN2CCC3CCC(C3)C2)c1 (configuration not stated)	.	.	.	0	.	.	.
Cc1nccc2c1[nH]c1ccccc12	.	-1	.	36*	5	32*	36*
CC(C)C[C@H](NP(=O)(O)O[C@@H]1O[C@@H](C)[C@H](O)[C@@H](O)[C@H]1O)C(=O)N[C@@H](Cc1c[nH]c2ccccc12)C(=O)O	.	.	.	0	.	.	.
CN1C(=O)N(C)C(=O)C2(Sc3ccccc3C2=O)C1=O	-2	.	5	13*	.	247*	233*
COc1ccc(N2C(=O)NC(=O)/C(=C\c3ccccc3[N+](=O)[O-])C2=O)cc1	6	1	5	-1	-1	.	.
c1ccc2oc(-c3ccc4c(c3)CNCc3cnnn3-4)cc2c1	.	.	.	22*	.	19*	19*
CCOC(=O)c1c(C)n(Cc2ccco2)c2ccc(O)cc12	1	1	3	0	6	.	.
C=CCOC(=O)COc1cc(C)cc2oc(=O)c3c(c12)CCC3	0	-2	-6	41*	?	44*	44*
CCC1(c2ccccc2)C(=O)N(C)C(=O)N(C)C1=O	2	-1	1	0	0	.	.
N#C[C@H](O[C@@H]1O[C@H](CO[C@@H]2O[C@H](CO)[C@@H](O)[C@H](O)[C@H]2O)[C@@H](O)[C@H](O)[C@H]1O)c1ccccc1	.	.	.	0	.	.	.
O=C1NC(=O)C(=Cc2cc3c(cc2[N+](=O)[O-])OCO3)C(=O)N1	-62	-12	20	15*	0	6	7.9*
Cc1cc(=O)oc2cc(OCC(=O)N3CCN(C(C)c4ccccc4)CC3)c(Cl)cc12 (configuration not stated)	.	.	.	38*	.	63*	75*

Screening results: PubChem, several laboratories
